Laboratory results reported in ChEMBL document CHEMBL1122273, “5-sulfamoylorthanilic acids, a sulfonamide series with salidiuretic activity” (J Med Chem, 1983).

Columns and labels:
Canis familiaris [1] = test: Urinary excretion collected at 1-6 hr time after oral administration in dog (four animals per dose) at dose 6.25 mg/kg.; format: functional, Canis lupus familiaris, Urine
Method in brief: (§1)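 Trained male beagles, four per dose, fasted 24 h with tap water ad libitum. After bladder emptying, given 20 mL/kg tap water by stomach tube, then 4 mL/kg at each hourly catheterization; 2 h control collection, then oral dosing. Urine volume and Na⁺ (flame photometry) reported for 1–6, 7–24 and 1–24 h post-dose periods.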

Canis familiaris [2] = test: sodium excretion collected at 1-6 hr time after oral administration in dog (four animals per dose) at dose 0.39 mg/kg.; format: functional, Canis lupus familiaris; method in brief: as §1
Rattus norvegicus [3] = species: Rattus norvegicus; test: Effect on Urine flow in rats in comparison to furosemide activity
[4] = It is the ratio, measured as saluretic activity in the dog as concentration of Cl- in urinary excretion (dose 1.56 mg/Kg, perorally) to that of (Na+)+K+); format: functional, Urine
Method in brief: (§2)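 Trained male beagles, fasted 24 h with tap water ad libitum. Bladder emptied by catheter, then 20 mL/kg tap water by stomach tube, with 4 mL/kg water at each hourly catheterization up to 8 h. The first 2 h of urine served as control. Oral dosing came after the second catheterization, and 1–6 h urine was pooled. Na⁺ and K⁺ were measured by flame photometry, Cl⁻ argentometrically, in mequiv/kg.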

Canis familiaris [5] = test: sodium excretion collected at 1-24 hr time after oral administration in dog (four animals per dose) at dose 1.56 mg/kg.; format: functional, Canis lupus familiaris; method in brief: as §1
Canis familiaris [6] = test: sodium excretion collected at 1-24 hr time after oral administration in dog (four animals per dose) at dose 0.39 mg/kg.; format: functional, Canis lupus familiaris; method in brief: as §1
Canis familiaris [7] = test: Saluretic activity in the dog measured as concentration of Na+ in urinary excretion (2 animals/dose) at a dose of 0.1 mg/Kg, perorally; format: functional, Canis lupus familiaris, Urine
Method in brief: (§3)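 Male beagles trained to rest on a table and to accept stomach tube and catheter. Food withdrawn 24 h before, tap water ad libitum. Bladder emptied by catheter, then 20 mL/kg tap water by stomach tube. Catheterized hourly up to 8 h with 4 mL/kg water orally each time; first 2 h urine served as control. Oral dosing after second catheterization. Pooled 1–6 h urine; Na⁺/K⁺ by flame photometry, Cl⁻ argentometrically.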

Canis familiaris [8] = test: sodium excretion collected at 1-6 hr time after oral administration in dog (four animals per dose) at dose 1.56 mg/kg.; format: functional, Canis lupus familiaris; method in brief: as §1
Canis familiaris [9] = test: Urinary excretion collected at 1-24 hr time after oral administration in dog (four animals per dose) at dose 6.25 mg/kg.; format: functional, Canis lupus familiaris, Urine; method in brief: as §1
[10] = It is the ratio, measured as saluretic activity in the dog as concentration of Na+ in urinary excretion (dose 12.5 mg/kg, p.o.) to that of K; format: functional, Urine; settings: route oral; method in brief: as §2
[11] = It is the ratio, measured as saluretic activity in the dog as concentration of Cl- in urinary excretion (dose 12.5 mg/kg, p.o.) to that of (Na+)+(K+); format: functional, Urine; settings: route oral; method in brief: as §2
Rattus norvegicus [12] = species: Rattus norvegicus; test: Effect on (GFR) glomerular filtration rate in rats in comparison to furosemide activity
Canis familiaris [13] = test: Diuretic activity in the dog (2 animals/dose) at (dose 12.5 mg/Kg), when administered perorally; format: functional, Canis lupus familiaris, Urine; method in brief: as §2
Canis familiaris [14] = test: sodium excretion collected at 1-6 hr time after oral administration in dog (four animals per dose) at dose 6.25 mg/kg.; format: functional, Canis lupus familiaris; method in brief: as §1
Canis familiaris [15] = test: Saluretic activity in the dog measured as concentration of Na+ in urinary excretion (2 animals/dose) at (dose 12.5 mg/Kg, perorally); format: functional, Canis lupus familiaris, Urine; method in brief: as §3
Canis familiaris [16] = test: urinary excretion collected at 7-24 hr time after oral administration in dog (four animals per dose) dosed at 3.12 mg/kg.; format: functional, Canis lupus familiaris, Urine
Canis familiaris [17] = test: urinary excretion collected at 1-24 hr time after oral administration in dog (four animals per dose) dosed at 3.12 mg/kg.; format: functional, Canis lupus familiaris, Urine
Method in brief: (§4)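 Trained male beagles, four per dose, fasted 24 h with tap water ad libitum. The bladder was emptied by catheter, then 20 mL/kg tap water was given by stomach tube. Dogs were catheterized hourly with 4 mL/kg water orally each time, and the first 2 h served as control. Compound was given orally after the second catheterization. Urine volume and flame-photometric Na⁺ were measured over 1-6, 7-24 and 1-24 h.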

Canis familiaris [18] = test: urinary excretion collected at 1-24 hr time after oral administration in dog (four animals per dose) dosed at 0.39 mg/kg.
[19] = It is the ratio, measured as saluretic activity in the dog as concentration of Cl- in urinary excretion (dose 1.56 mg/Kg, po) to that of (Na+)+(K+); format: functional, Urine; method in brief: as §2
[20] = It is the ratio, measured as saluretic activity in the dog as concentration of Cl- in urinary excretion (dose 0.4 mg/Kg, po) to that of (Na+)+(K+); format: functional, Urine; method in brief: as §2
Canis familiaris [21] = test: urinary excretion collected at 7-24 hr time after oral administration in dog (four animals per dose) dosed at 0.39 mg/kg.; format: functional, Canis lupus familiaris, Urine
Canis familiaris [22] = test: Saluretic activity in the dog measured as concentration of Cl - in urinary excretion (2 animals/dose) at (dose 0.025 mg/Kg, perorally); format: functional, Canis lupus familiaris, Urine
Method in brief: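 Male beagles trained to the procedures, food withdrawn 24 h before, tap water ad libitum. Bladder emptied by catheter, then 20 mL/kg tap water by stomach tube, plus 4 mL/kg orally at each hourly catheterization up to 8 h. The first 2 h of urine served as control. Compound given orally after the second catheterization. Urine from 1–6 h post-dose pooled; Na⁺ and K⁺ by flame photometry, Cl⁻ argentometrically, in mequiv/kg.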

Canis familiaris [23] = test: urinary excretion collected at 1-6 hr time after oral administration in dog (four animals per dose) dosed at 0.05 mg/kg.; format: functional, Canis lupus familiaris, Urine; method in brief: as §4
Canis familiaris [24] = test: sodium excretion collected at 1-24 hr time after oral administration in dog (four animals per dose) dosed at 0.39 mg/kg.; format: functional, Canis lupus familiaris; method in brief: as §1
Canis familiaris [25] = test: urinary excretion collected at 1-6 hr time after oral administration in dog (four animals per dose) dosed at 3.12 mg/kg.; format: functional, Canis lupus familiaris, Urine
Canis familiaris [26] = test: sodium excretion collected at 1-24 hr time after oral administration in dog (four animals per dose) dosed at 3.12 mg/kg.; format: functional, Canis lupus familiaris; method in brief: as §1
Canis familiaris [27] = test: Saluretic activity in the dog measured as concentration of Na+ in urinary excretion (2 animals/dose) at (dose 0.025 mg/Kg, perorally); format: functional, Canis lupus familiaris, Urine; method in brief: as §3
Canis familiaris [28] = test: Urinary excretion collected at 1-6 hr time after oral administration in dog (four animals per dose) dosed at 0.39 mg/kg.; format: functional, Canis lupus familiaris, Urine; method in brief: as §1
Canis familiaris [29] = test: sodium excretion collected at 7-24h time after oral administration in dog (four animals per dose) dosed at 0.05 mg/kg.; format: functional, Canis lupus familiaris; method in brief: as §4
Canis familiaris [30] = test: sodium excretion collected at 1-6 h time after oral administration in dog (four animals per dose) dosed at 0.05 mg/kg.; format: functional, Canis lupus familiaris; method in brief: as §1
[31] = It is the ratio, measured as saluretic activity in the dog as concentration of Na+ in urinary excretion (dose 1.56 mg/Kg, po) to that of K; format: functional, Urine; method in brief: as §2
Canis familiaris [32] = test: urinary excretion collected at 1-24 hr time after oral administration in dog (four animals per dose) dosed at 0.05 mg/kg.; format: functional, Canis lupus familiaris, Urine; method in brief: as §4
Canis familiaris [33] = test: Saluretic activity in the dog measured as concentration of Na+ in urinary excretion (2 animals/dose) at (dose 0.4 mg/Kg, perorally); format: functional, Canis lupus familiaris, Urine; method in brief: as §3

NS(=O)(=O)c1cc(S(=O)(=O)[O-])c(NCc2ccco2)cc1Oc1ccccc1.[Na+]
Urinary excretion (Canis familiaris [1]): 75.4 mL/kg | Na+ excretion (Canis familiaris [2]): 1.57 mequiv kg-1 | Volume (Rattus norvegicus [3]): 0.909 mL/min/kg | Ratio [4]: 0.95 | Na+ excretion (Canis familiaris [5]): 5.4 mequiv kg-1 | Na+ excretion (Canis familiaris [6]): 2.04 mequiv/kg | Saluretic activity (Canis familiaris [7]): 0.18 m equiv 5hr-1 kg-1 | Na+ excretion (Canis familiaris [8]): 4.97 mequiv kg-1 | Urinary excretion (Canis familiaris [9]): 111.1 mL/kg | Ratio [10]: 5.5 | Ratio [11]: 0.95 | GFR (Rattus norvegicus [12]): 6.89 mL/min/kg | Diuretic activity (Canis familiaris [13]): 74.3 ml kg-1 6hr-1 | Na+ excretion (Canis familiaris [14]): 6.52 mequiv kg-1 | Saluretic activity (Canis familiaris [15]): 6.49 m equiv 6hr-1 kg-1

CN(c1ccccc1)c1cc(NCc2ccco2)c(S(=O)(=O)[O-])cc1S(N)(=O)=O.[Na+]
Urinary excretion (Canis familiaris [16]): 40.8 mL/kg | Urinary excretion (Canis familiaris [17]): 102 mL/kg | Urinary excretion (Canis familiaris [18]): 95.7 mL/kg | Ratio [19]: 1 | Ratio [20]: 1 | Urinary excretion (Canis familiaris [21]): 20.4 mL/kg | Saldiuretic activity (Canis familiaris [22]): 0.75 mequiv kg-1 6hr-1 | Urinary excretion (Canis familiaris [23]): 40.5 mL/kg | Na+ excretion (Canis familiaris [24]): 5.81 mequiv kg-1 | Urinary excretion (Canis familiaris [25]): 61.2 mL/kg | Na+ excretion (Canis familiaris [26]): 6.48 mequiv kg-1 | Saluretic activity (Canis familiaris [27]): 0.45 m equiv 6hr-1 kg-1 | Urinary excretion (Canis familiaris [28]): 75.3 mL/kg | Na+ excretion (Canis familiaris [29]): 0.22 mequiv kg-1 | Na+ excretion (Canis familiaris [30]): 1.29 mequiv kg-1 | Ratio [31]: 4.9 | Urinary excretion (Canis familiaris [32]): 50.6 mL/kg | Saluretic activity (Canis familiaris [33]): 5.26 m equiv 6hr-1 kg-1
